Measured values from ChEMBL document CHEMBL1148390, “Structural analysis and optimization of NK(1) receptor antagonists through modulation of atropisomer interconversion properties” (J Med Chem, 2004).

Experiments:
[1] = target: T1, Substance-K receptor (Oryctolagus cuniculus) (UniProt P79218); assay: In vitro binding affinity towards Tachykinin receptor 2 using rabbit pulmonary artery tissues
T1 sequence (whole entry): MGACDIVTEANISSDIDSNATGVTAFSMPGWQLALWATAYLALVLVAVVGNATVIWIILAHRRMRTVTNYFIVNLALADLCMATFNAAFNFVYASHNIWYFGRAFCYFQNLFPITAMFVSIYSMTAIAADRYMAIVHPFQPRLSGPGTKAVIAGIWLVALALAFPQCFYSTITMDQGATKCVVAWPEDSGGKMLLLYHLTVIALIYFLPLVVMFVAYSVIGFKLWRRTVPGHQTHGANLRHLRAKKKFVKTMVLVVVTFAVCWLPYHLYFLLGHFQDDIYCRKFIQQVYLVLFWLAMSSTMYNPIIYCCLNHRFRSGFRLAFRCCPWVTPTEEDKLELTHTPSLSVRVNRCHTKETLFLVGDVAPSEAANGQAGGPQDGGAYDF
Procedure, shortened: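 Functional antagonism in isolated rabbit pulmonary artery (n = 2–6), reported as pKB. NK1 tested against agonist ASMSP with antagonist at 1 nM, or at 100 nM where antagonism was not purely competitive; NK2 tested against agonist BANK with antagonist at 1 μM. Where antagonism was not purely competitive, activity was taken as percent inhibition = 100 – maximum relaxation as % of control.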

Substance-K receptor = target: T2, Substance-K receptor (Homo sapiens, UniProt P21452); assay: In vitro binding affinity towards human Tachykinin receptor 2 was determined by using [125I]NKA as a radioligand
T2 sequence (P21452 whole entry): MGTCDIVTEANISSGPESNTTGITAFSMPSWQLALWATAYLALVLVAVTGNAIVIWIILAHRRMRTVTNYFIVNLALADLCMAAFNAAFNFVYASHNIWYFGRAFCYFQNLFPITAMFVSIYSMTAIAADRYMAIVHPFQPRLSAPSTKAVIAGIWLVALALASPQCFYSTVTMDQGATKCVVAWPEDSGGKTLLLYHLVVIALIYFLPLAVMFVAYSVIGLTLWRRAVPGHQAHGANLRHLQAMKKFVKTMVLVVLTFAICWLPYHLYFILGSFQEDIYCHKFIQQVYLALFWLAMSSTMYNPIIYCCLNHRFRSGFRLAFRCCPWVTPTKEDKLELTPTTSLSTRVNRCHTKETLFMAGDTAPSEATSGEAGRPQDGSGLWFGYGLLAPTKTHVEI
Procedure, shortened: (§1)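 Human tachykinin receptors stably expressed in mouse erythroleukemia (MEL) cells; NK3 construct differs from genomic sequence at AA439 (Cys vs Phe). Radioligand displacement: [3H]SP for NK1, [125I]NKA for NK2, [125I]MePheNKB for NK3; n ≥ 2 determinations.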

Gerbillinae = assay: Percent inhibitory activity against ASMSP induced foot tapping response in gerbils after oral dose of 5 uM/kg; format: functional
Procedure, shortened: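 Gerbils given antagonist orally at 5 μmol/kg 6 h before central (CNS) administration of ASMSP (100 pmol). Foot-tapping response compared with vehicle-only control animals; result expressed as percent inhibition.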

Substance-P receptor = Substance-P receptor (Homo sapiens, UniProt P25103); assay: In vitro binding affinity towards human Tachykinin receptor 1 was determined by using [3H]SP as a radioligand; procedure, shortened: as §1
Substance-P receptor, sequence (P25103 whole entry): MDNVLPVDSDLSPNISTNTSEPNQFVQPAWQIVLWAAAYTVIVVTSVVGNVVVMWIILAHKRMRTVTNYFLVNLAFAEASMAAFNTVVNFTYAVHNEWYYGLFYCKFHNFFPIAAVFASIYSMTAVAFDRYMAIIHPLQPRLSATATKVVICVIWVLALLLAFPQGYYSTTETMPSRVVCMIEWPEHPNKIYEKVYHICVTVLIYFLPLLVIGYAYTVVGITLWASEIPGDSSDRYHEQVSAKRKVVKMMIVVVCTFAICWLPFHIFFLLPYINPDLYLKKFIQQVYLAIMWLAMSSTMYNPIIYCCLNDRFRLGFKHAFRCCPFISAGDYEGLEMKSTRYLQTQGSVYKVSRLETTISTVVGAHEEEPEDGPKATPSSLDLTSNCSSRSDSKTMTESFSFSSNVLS

[2] = Bioavailability was measured in dogs after an oral dose of 10 uM/kg; format: ADME, organism-based, Canis lupus familiaris; conditions: dog, in vivo, read-out: Bioavailabiility
Procedure, shortened: (§2)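 Dogs (n = 3) dosed orally at 10–100 μmol/kg as a solution in 75% polyethylene glycol 400 in normal saline; iv bolus comparison at 1–10 μmol/kg. Blood taken via surgically implanted cannula or by venipuncture over 24 h; plasma analysed for unchanged compound by LC–MS.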

[3] = Area under plasma concentration time curve was measured in dogs after an oral dose of 10 uM/kg; format: ADME, organism-based, Canis lupus familiaris; conditions: dog; procedure, shortened: as §2
[4] = Half-life was measured in dogs after an oral dose of 10 uM/kg; format: ADME, organism-based, Canis lupus familiaris; conditions: dog, in vivo; procedure, shortened: as §2
[5] = Maximum plasma concentration was measured in dogs after an oral dose of 10 umol/kg; format: ADME, organism-based, Canis lupus familiaris; design: dose 10 umol/kg, route oral; conditions: dog; procedure, shortened: as §2
[6] = Time for maximum plasma concentration was measured in dogs after an oral dose of 10 uM/kg; format: ADME, organism-based, Canis lupus familiaris; conditions: dog; procedure, shortened: as §2
Neuromedin-K receptor = target: T3, Neuromedin-K receptor (Homo sapiens, UniProt P29371); assay: In vitro binding affinity towards human Tachykinin receptor 3 was determined by using [125I]MePhe-NKB as a radioligand; procedure, shortened: as §1
T3 sequence (P29371 whole entry): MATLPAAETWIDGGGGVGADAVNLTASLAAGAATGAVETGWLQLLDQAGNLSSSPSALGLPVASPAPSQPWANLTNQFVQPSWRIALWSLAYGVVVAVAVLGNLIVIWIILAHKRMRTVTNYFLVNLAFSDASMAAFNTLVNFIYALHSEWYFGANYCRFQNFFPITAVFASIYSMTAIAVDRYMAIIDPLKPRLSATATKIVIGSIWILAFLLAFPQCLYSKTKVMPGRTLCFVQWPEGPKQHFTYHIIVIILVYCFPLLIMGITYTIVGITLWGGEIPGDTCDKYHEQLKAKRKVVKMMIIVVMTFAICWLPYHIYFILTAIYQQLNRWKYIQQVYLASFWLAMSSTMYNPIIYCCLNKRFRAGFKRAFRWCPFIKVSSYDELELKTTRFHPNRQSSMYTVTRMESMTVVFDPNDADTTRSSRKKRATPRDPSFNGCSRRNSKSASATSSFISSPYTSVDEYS

[7] = tested on: Substance-P receptor (Oryctolagus cuniculus); assay: In vitro binding affinity towards Tachykinin receptor 1 was determined using rabbit pulmonary artery tissues

**Q.** Which pKB [1] does the source give for CCc1c(C#N)cc2ccccc2c1C(=O)N(C)C[C@@H](CCN1CCC(c2ccccc2[S@+](C)[O-])CC1)c1ccc(Cl)c(Cl)c1 (stereo in doubt; 3) [listing 1 of 2 here] here?
**A.** Its pKB is 7.31.

**Q.** Which results are given for CCc1c(C#N)cc2ccccc2c1C(=O)N(C)C[C@@H](CCN1CCC(c2ccccc2[S@+](C)[O-])CC1)c1ccc(Cl)c(Cl)c1 (stereo in doubt; form 3) [listing 1 of 2 here]?
**A.** Ki (Substance-K receptor): 0.022 µM; Inhibition (Gerbillinae): 0.3%; Ki (Substance-P receptor): 0.00294 µM

**Q.** Which results are given for CCc1c(C#N)cc2ccccc2c1C(=O)N(C)C[C@@H](CCN1CCC(c2ccccc2[S@+](C)[O-])CC1)c1ccc(Cl)c(Cl)c1 (stereo in doubt; 3) [listing 2 of 2 here]?
**A.** bioavailability [2]: 37.3%; AUC [3]: 6.13 µg·h/mL; half-life [4]: 5.9 h; Ki (Substance-K receptor): 0.037 µM; Cmax [5]: 0.662 µg/mL; Inhibition (Gerbillinae): 33%; Ki (Substance-P receptor): 0.00124 µM; Tmax [6]: 4 h; Ki (Neuromedin-K receptor): 0.097 µM

**Q.** With Cc1c(C#N)cc2ccccc2c1C(=O)N(C)C[C@@H](CCN1CCC(c2ccccc2[S@+](C)[O-])CC1)c1ccc(Cl)c(Cl)c1 as the molecule, how does the pKB [7] read?
**A.** The pKB was 9.06.

**Q.** And the pKB [1]?
**A.** Its pKB is 7.1.

**Q.** Which pKB [1] does the source give for CCc1c(C#N)cc2ccccc2c1C(=O)N(C)C[C@@H](CCN1CCC(c2ccccc2[S@+](C)[O-])CC1)c1ccc(Cl)c(Cl)c1 (stereo in doubt; form 3) [listing 2 of 2 here] here?
**A.** Its pKB is 6.83.

**Q.** Which pKB [7] does the source give for CC(C)Cc1c(C#N)cc2ccccc2c1C(=O)N(C)C[C@@H](CCN1CCC(c2ccccc2[S@+](C)[O-])CC1)c1ccc(Cl)c(Cl)c1 here?
**A.** The pKB was 7.23.

**Q.** What about the pKB [1] of the same molecule?
**A.** The pKB was 6.35.

**Q.** Which results are given for CN(C[C@@H](CCN1CCC(c2ccccc2[S@+](C)[O-])CC1)c1ccc(Cl)c(Cl)c1)C(=O)c1c(-c2ccccc2)c(C#N)cc2ccccc12?
**A.** pKB [7]: 7.39; pKB [1]: 7.27

**Q.** For CCc1c(C#N)cc2ccccc2c1C(=O)N(C)C[C@@H](CCN1CCC(c2ccccc2[S@+](C)[O-])CC1)c1ccc(Cl)c(Cl)c1 (stereo in doubt; form 2) [listing 1 of 2 here], which pKB [1] is on record?
**A.** The pKB was 6.25.

**Q.** Which pKB [1] does the source give for CCc1c(C#N)cc2ccccc2c1C(=O)N(C)C[C@@H](CCN1CCC(c2ccccc2[S@+](C)[O-])CC1)c1ccc(Cl)c(Cl)c1 (stereo in doubt; form 1) [listing 1 of 2 here] here?
**A.** Its pKB is 7.11.

**Q.** For CCc1c(C#N)cc2ccccc2c1C(=O)N(C)C[C@@H](CCN1CCC(c2ccccc2[S@+](C)[O-])CC1)c1ccc(Cl)c(Cl)c1 (stereo in doubt; form 2) [listing 2 of 2 here], which Ki (Substance-K receptor) is on record?
**A.** Its Ki is 0.033 µM.

**Q.** And the Inhibition (Gerbillinae)?
**A.** Its Inhibition is 91%.

**Q.** And the Ki (Substance-P receptor)?
**A.** Its Ki is 0.00694 µM.

**Q.** Which Ki (Substance-K receptor) does the source give for CCc1c(C#N)cc2ccccc2c1C(=O)N(C)C[C@@H](CCN1CCC(c2ccccc2[S@+](C)[O-])CC1)c1ccc(Cl)c(Cl)c1 (stereo in doubt; form 1) [listing 2 of 2 here] here?
**A.** Its Ki is 0.023 µM.

**Q.** And the Inhibition (Gerbillinae)?
**A.** Its Inhibition is 1.4%.

**Q.** And the Ki (Substance-P receptor)?
**A.** Its Ki is 0.00171 µM.

**Q.** For CN(C[C@@H](CCN1CCC(c2ccccc2[S@+](C)[O-])CC1)c1ccc(Cl)c(Cl)c1)C(=O)c1cc(C#N)cc2ccccc12, which pKB [1] is on record?
**A.** The pKB was 8.3.

**Q.** Which results are given for CCc1c(C#N)cc2ccccc2c1C(=O)N(C)C[C@@H](CCN1CCC(c2ccccc2[S@+](C)[O-])CC1)c1ccc(Cl)c(Cl)c1 (stereo in doubt; form 4)?
**A.** Ki (Substance-K receptor): 0.035 µM; Inhibition (Gerbillinae): 13%; Ki (Substance-P receptor): 0.0004 µM

**Q.** What does the source list for CCCc1c(C#N)cc2ccccc2c1C(=O)N(C)C[C@@H](CCN1CCC(c2ccccc2[S@+](C)[O-])CC1)c1ccc(Cl)c(Cl)c1?
**A.** pKB [7]: 7.8; pKB [1]: 6.72
